From ChEMBL document CHEMBL4118021, “Studies of TAK1-centered polypharmacology with novel covalent TAK1 inhibitors” (Bioorg Med Chem, 2017) come the findings set out here.

The target of assay [1] is Ribosomal protein S6 kinase alpha-3 (Homo sapiens) (UniProt P51812). In words: Inhibition of RSK2 domain2 in human SKCO1 cells at 1 uM after 4 hrs using biotin labeled DLKPSNILYVDESGNPESIR probe by mass-spectrometric analysis relative to control. Format: cell-based.
Assay [2] deals with T1, Mitogen-activated protein kinase kinase kinase 7 (Homo sapiens) (UniProt O43318).
T1 sequence (whole entry): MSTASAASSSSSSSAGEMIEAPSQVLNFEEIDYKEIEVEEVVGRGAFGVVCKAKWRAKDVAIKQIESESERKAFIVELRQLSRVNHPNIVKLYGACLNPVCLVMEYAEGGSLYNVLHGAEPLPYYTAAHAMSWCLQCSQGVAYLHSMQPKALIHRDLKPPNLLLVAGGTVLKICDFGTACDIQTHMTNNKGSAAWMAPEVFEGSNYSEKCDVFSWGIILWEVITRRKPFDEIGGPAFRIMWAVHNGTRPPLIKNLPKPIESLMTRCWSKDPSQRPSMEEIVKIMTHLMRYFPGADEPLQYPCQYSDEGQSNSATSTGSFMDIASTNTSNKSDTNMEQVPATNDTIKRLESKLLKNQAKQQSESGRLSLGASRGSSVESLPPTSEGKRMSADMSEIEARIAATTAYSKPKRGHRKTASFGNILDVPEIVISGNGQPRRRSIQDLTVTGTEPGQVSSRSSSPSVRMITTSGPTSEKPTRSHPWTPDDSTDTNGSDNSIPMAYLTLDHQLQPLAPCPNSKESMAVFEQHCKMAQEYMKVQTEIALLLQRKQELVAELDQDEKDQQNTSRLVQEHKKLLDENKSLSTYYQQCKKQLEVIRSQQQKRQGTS
The assay is described as follows: Inhibition of TAK1 in RA patient-derived synovial fibroblasts assessed as inhibition of IL-1alpha-induced cytokine secretion at 3 uM preincubated for 3 hrs followed by IL-1alpha stimulation measured after 18 hrs by sandwich immunoassay. A digest of the protocol: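 Primary RA synovial fibroblasts (donor RA2159) seeded 1000 cells/well and grown ~24 h at 37 °C, 5% CO2. Starved overnight in basal medium, then ~4 h in basal medium with 0.1% BSA. Two adjacent wells pooled per replicate, in biological duplicate. Supernatants diluted 1:3 and run on Luminex 27-plex/21-plex sandwich immunoassays for 48 analytes, with spiked-ligand and mock-supernatant background controls.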

Assay [3] deals with Serine/threonine-protein kinase TAO2 (Homo sapiens) (UniProt Q9UL54). In words: Inhibition of TAO2 in human SKCO1 cells at 1 uM after 4 hrs using biotin labeled DVKAGNILLSEPGLVK probe by mass-spectrometric analysis relative to control. Type of assay: cell-based.
Assay [4] addresses Activin receptor type-1 (Homo sapiens) (UniProt Q04771). The assay is described as follows: Inhibition of human ACVR1 (188 to 509 residues) expressed in bacterial expression system assessed as enzyme activity at 1 uM by KINOMEScan assay relative to control. The arrangement: scale not given: the % may be the effect or the level left. In short, it runs like this: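 In vitro ATP-site competition binding assay (KinomeScan) across a panel of 456 kinases. Compound was tested at 1 and 10 μM. The read-out is the binding inhibition score relative to control.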

For assay [5], the target named is Vasodilator-stimulated phosphoprotein (Homo sapiens) (UniProt P50552). In words: Binding affinity to VASP in human NCI-H23 cells at 1 uM by mass spectrometry based pull down assay. Format: cell-based.
Assay [6] addresses Kelch-like ECH-associated protein 1 (Homo sapiens) (UniProt Q14145). The assay is described as follows: Binding affinity to KEAP1 in human NCI-H23 cells at 1 uM by mass spectrometry based pull down assay. Type of assay: cell-based.
The target in assay [7] is Small ribosomal subunit protein eS6 (Homo sapiens) (UniProt P62753). The assay is described as follows: Binding affinity to RPS6 in human NCI-H358 cells at 1 uM by mass spectrometry based pull down assay. Format: cell-based.
In assay [8] the target is Signal transducer and activator of transcription 1-alpha/beta (Homo sapiens) (UniProt P42224). The assay is described as follows: Binding affinity to STAT1 in human NCI-H358 cells at 1 uM by mass spectrometry based pull down assay. Format: cell-based.
Assay [9] deals with Reticulon-4 (Homo sapiens) (UniProt Q9NQC3). The assay is described as follows: Binding affinity to RTN4 in human NCI-H23 cells at 1 uM by mass spectrometry based pull down assay. Type of assay: cell-based.
In a further assay the test system is NCI-H23. The assay is described as follows: Binding affinity to PSMA7 in human NCI-H23 cells at 1 uM by mass spectrometry based pull down assay. Format: cell-based.
Another assay has as its target Beclin-1 (Homo sapiens) (UniProt Q14457). In words: Binding affinity to BECN1 in human NCI-H23 cells at 1 uM by mass spectrometry based pull down assay. Format: cell-based.
Another assay has as its target Nucleolin (Homo sapiens) (UniProt P19338). The assay is described as follows: Binding affinity to NCL in human NCI-H358 cells at 1 uM by mass spectrometry based pull down assay. Type of assay: cell-based.
Assay [10] has as its target Aldehyde dehydrogenase family 3 member A2 (Homo sapiens) (UniProt P51648). The assay is described as follows: Binding affinity to ALDH3A2 in human NCI-H358 cells at 1 uM by mass spectrometry based pull down assay. Format: cell-based.
The target in assay [11] is ATP synthase F(1) complex subunit alpha, mitochondrial (Homo sapiens) (UniProt P25705). The assay is described as follows: Binding affinity to ATP5A1 in human NCI-H358 cells at 1 uM by mass spectrometry based pull down assay. Type of assay: cell-based.
Assay [12] deals with Uracil-DNA glycosylase (Homo sapiens) (UniProt P13051). In words: Binding affinity to UNG in human NCI-H358 cells at 1 uM by mass spectrometry based pull down assay. Type of assay: cell-based.
Assay [13] addresses Leucine-rich repeat flightless-interacting protein 1 (Homo sapiens) (UniProt Q32MZ4). In words: Binding affinity to LRRFIP1 in human NCI-H358 cells at 1 uM by mass spectrometry based pull down assay. Format: cell-based.
The target of assay [14] is Protein transport protein Sec16A (Homo sapiens) (UniProt O15027). In words: Binding affinity to SEC16A in human NCI-H23 cells at 1 uM by mass spectrometry based pull down assay. Format: cell-based.
The target of assay [15] is 80S Ribosome (Homo sapiens) (UniProt P08865+P42677+P62753+P15880+P23396+P61247+P62701+P22090+P46782+P62081+P62241+P46781+P46783+P62280+P25398+P62277+P62263+P62841+P62244+P62249+P08708+P62269+P39019+P60866+P63220+P62266+P62847+P62851+P62854+P62979+P62857+P62273+P62861+P39023+P36578+P46777+Q02878+P18124+P62424+P62917+P32969+P27635+P62906+P62913+P30050+P26373+P40429+P50914+P61313+P18621+Q07020+Q02543+P84098+P46778+P35268+P62829+P62750+P83731+P61254+P61353+P46776+P46779+P47914+P62888+P62899+P62910+P49207+P42766+P18077+Q9Y3U8+P83881+P61927+P61513+P63173+P62891+P62945+P05388+P05386). The assay is described as follows: Binding affinity to RPL27 in human NCI-H358 cells at 1 uM by mass spectrometry based pull down assay. Type of assay: cell-based.

Assay [16] addresses Epithelial splicing regulatory protein 1 (Homo sapiens) (UniProt Q6NXG1). In words: Binding affinity to ESRP1 in human NCI-H358 cells at 1 uM by mass spectrometry based pull down assay. Type of assay: cell-based.

Structures are written as SMILES. Active and inactive are the calls of the source. No cut-off for these calls is given here.

Sequence of Reticulon-4 (Homo sapiens) (Q9NQC3 whole entry): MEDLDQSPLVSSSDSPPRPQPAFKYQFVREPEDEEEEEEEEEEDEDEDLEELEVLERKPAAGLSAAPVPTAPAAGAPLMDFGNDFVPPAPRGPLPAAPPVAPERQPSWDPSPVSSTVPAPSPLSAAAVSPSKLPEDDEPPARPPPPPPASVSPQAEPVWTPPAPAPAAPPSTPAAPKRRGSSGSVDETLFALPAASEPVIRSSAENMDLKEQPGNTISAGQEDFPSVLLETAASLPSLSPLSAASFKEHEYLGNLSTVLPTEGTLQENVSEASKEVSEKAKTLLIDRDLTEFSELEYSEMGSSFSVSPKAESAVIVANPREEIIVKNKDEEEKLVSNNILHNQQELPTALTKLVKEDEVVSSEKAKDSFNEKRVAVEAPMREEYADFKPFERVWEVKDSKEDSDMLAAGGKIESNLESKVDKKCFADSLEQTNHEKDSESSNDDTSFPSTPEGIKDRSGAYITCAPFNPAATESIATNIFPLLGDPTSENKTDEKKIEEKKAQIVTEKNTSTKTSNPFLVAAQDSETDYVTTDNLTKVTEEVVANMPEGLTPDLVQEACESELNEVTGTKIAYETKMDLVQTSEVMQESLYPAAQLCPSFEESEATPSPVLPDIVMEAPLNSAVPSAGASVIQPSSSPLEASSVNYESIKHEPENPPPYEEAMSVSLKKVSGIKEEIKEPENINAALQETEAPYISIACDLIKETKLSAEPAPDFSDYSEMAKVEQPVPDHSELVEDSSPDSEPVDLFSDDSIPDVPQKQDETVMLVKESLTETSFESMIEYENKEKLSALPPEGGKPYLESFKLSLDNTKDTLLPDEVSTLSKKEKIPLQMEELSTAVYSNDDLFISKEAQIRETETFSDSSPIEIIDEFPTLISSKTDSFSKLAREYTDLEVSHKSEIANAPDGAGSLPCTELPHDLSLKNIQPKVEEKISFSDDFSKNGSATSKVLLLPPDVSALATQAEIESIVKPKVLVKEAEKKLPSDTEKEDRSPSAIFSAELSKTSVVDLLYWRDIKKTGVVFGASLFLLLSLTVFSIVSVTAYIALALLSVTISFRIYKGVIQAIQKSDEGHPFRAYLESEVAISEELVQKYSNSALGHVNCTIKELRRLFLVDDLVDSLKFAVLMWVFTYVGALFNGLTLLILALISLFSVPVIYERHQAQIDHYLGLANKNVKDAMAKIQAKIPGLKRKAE
Sequence of Aldehyde dehydrogenase family 3 member A2 (Homo sapiens) (P51648 whole entry): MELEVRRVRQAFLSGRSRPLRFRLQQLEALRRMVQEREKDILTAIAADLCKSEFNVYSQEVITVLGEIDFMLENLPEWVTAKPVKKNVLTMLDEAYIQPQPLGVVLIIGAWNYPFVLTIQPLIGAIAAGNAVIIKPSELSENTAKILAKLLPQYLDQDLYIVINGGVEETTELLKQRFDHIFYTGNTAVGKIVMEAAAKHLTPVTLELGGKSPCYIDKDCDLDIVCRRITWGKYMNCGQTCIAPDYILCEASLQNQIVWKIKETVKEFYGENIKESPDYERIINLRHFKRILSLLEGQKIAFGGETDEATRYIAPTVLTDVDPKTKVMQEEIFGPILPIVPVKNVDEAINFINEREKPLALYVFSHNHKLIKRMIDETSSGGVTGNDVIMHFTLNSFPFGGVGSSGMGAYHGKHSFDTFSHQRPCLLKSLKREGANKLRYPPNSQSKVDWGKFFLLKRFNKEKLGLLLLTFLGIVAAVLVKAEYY
Sequence of Vasodilator-stimulated phosphoprotein (Homo sapiens) (P50552 whole entry): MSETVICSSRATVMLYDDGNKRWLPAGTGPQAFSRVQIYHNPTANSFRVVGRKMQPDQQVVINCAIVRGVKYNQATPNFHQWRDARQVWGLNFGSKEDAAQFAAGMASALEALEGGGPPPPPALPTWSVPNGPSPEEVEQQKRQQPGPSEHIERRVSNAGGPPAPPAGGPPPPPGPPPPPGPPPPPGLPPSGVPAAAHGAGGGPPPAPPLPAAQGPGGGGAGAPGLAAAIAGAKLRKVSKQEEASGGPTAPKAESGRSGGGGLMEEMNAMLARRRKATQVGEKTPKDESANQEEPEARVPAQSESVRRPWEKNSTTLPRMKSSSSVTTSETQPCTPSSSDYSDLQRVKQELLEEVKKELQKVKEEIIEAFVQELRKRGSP
Sequence of Kelch-like ECH-associated protein 1 (Homo sapiens) (Q14145 whole entry): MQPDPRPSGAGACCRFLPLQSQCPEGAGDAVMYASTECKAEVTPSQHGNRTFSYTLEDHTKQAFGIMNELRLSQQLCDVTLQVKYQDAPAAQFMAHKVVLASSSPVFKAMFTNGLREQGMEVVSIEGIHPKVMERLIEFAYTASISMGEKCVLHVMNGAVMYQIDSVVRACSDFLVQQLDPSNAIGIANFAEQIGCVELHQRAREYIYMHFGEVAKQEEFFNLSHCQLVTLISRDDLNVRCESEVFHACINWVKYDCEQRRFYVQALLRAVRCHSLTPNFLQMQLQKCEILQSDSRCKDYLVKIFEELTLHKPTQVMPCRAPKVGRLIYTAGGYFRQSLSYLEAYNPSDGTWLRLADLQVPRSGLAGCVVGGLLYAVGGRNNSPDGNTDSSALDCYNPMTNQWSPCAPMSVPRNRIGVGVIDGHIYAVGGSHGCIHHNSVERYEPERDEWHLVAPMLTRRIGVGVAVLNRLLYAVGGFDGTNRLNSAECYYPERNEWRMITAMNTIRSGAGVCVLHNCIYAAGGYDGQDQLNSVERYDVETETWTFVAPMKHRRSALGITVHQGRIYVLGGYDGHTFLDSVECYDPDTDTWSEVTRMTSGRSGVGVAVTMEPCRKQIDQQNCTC
Sequence of Signal transducer and activator of transcription 1-alpha/beta (Homo sapiens) (P42224 whole entry): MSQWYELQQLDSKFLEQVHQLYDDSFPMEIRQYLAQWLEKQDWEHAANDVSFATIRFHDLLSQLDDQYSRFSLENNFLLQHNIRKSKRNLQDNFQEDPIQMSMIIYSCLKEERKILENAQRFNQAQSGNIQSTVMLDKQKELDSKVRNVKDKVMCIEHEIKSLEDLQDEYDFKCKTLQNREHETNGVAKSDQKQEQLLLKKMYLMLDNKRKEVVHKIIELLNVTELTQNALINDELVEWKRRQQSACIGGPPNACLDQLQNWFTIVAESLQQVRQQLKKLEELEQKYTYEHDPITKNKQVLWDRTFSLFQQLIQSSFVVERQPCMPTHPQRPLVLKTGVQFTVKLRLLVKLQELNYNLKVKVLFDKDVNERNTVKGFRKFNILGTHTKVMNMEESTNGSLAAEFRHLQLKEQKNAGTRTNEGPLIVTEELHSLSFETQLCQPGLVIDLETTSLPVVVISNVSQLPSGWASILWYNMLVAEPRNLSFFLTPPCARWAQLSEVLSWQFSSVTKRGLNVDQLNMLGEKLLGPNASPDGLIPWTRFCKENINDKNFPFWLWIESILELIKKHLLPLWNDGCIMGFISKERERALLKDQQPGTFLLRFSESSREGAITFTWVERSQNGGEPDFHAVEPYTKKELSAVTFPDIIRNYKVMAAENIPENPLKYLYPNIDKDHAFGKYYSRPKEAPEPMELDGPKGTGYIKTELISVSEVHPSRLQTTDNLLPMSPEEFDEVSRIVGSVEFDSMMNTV
Sequence of Uracil-DNA glycosylase (Homo sapiens) (P13051 whole entry): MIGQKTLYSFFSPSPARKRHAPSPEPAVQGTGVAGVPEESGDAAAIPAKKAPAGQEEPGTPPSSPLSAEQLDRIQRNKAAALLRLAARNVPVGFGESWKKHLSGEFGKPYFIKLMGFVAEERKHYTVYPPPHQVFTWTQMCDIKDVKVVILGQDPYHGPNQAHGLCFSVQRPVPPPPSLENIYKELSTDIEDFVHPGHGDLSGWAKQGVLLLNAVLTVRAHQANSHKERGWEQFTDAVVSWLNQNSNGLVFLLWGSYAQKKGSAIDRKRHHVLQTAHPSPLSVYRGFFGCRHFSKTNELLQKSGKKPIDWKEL
Sequence of Activin receptor type-1 (Homo sapiens) (Q04771 whole entry, the tested form may be a part): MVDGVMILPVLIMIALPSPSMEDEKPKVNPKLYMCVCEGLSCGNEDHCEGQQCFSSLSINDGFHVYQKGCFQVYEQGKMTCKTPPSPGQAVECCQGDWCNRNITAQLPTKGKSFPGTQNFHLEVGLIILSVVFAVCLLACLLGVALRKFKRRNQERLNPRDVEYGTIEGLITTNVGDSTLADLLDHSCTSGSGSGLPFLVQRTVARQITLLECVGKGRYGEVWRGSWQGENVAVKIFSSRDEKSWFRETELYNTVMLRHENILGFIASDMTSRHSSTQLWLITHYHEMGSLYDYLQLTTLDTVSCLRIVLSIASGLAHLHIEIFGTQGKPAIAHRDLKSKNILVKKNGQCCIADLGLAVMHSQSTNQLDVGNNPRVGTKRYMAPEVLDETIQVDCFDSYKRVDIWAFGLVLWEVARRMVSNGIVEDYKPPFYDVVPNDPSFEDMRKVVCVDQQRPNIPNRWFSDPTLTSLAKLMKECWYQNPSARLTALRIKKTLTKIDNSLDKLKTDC
Sequence of Beclin-1 (Homo sapiens) (Q14457 whole entry): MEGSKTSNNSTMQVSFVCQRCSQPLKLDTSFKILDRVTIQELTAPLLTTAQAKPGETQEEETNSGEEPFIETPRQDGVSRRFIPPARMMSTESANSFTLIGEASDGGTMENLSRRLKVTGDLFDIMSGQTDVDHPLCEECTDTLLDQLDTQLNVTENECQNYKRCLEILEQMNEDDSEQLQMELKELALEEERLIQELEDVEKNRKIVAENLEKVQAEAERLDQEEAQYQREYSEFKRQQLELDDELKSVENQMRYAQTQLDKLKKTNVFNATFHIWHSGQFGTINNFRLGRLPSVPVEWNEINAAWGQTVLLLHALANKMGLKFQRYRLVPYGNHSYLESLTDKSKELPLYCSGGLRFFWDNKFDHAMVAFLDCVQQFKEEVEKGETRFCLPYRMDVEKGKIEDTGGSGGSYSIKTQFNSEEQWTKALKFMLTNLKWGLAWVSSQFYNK

One may read the inhibition as the relative decrease from the control value, in per cent. Take `C=CC(=O)Nc1ccccc1Oc1nc(Nc2cnn(CCOC)c2)ncc1Cl`: in assay [1], the inhibition is -9.3%. Also, the inhibition result in [2] was “Active”.
Turning to `COc1cc(O)c2c(c1)/C=C/C[C@H](O)[C@H](O)C(=O)/C=C\C[C@H](C)OC2=O`, the inhibition in assay [3] is -2.5%. Moreover, the Activity in assay [4] was found to be 21%.
Turning to `C=CC(=O)Nc1ccccc1Nc1nc(Nc2ccc(N3CCN(CCOCCOCCOCCNC(=O)CCCC[C@@H]4SC[C@@H]5NC(=O)N[C@@H]54)CC3)cc2)ncc1Cl`, the result (in assay [5]; in assay [6]; in [7]; in assay [8]; in assay [9]; in the assay with NCI-H23) was Active. Besides, the result (on Beclin-1 (Homo sapiens); at Nucleolin (Homo sapiens); in assay [10]; in assay [11]; in [12]; in assay [13]) was Active. The result in [14], in [15] and in assay [16] was Active.
